Assay results taken from ChEMBL document CHEMBL1122158, “Agents with potential specificity against melanotic melanoma” (1982).

Key:
B16 [1] = test: In vivo antitumor activity against B-16 Melanoma after intraperitoneal tumor implantation and then intraperitoneal administration of 100 mg/kg of dose; type: functional, Mus musculus
Outline: (§1)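 B-16 melanoma was implanted intraperitoneally and dosed per NCI protocols. Intraperitoneal treatment began 24 h after implant and was given once daily on days 1-9. Activity was expressed as % T/C, with T/C ≥ 125% taken as statistically significant.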

B16 [2] = test: In vivo antitumor activity against B-16 Melanoma after intraperitoneal tumor implantation and then intraperitoneal administration of 150 mg/kg of dose; type: functional, Mus musculus; outline: as §1
B16 [3] = test: In vivo antitumor activity against B-16 Melanoma after intraperitoneal tumor implantation and then intraperitoneal administration of 75 mg/kg of dose; type: functional, Mus musculus; outline: as §1
KB = test: In vitro effective dose that causes 50% inhibition of growth of KB cell line - human epidermoid carcinoma of the nasopharynx; type: functional; settings: read-out: ED50 (the source's name)
M2R = test: In vitro effective dose that causes 50% inhibition of growth of M2R cell line - amelanotic melanoma; type: functional; settings: Mus musculus, in the assay text read “melanotic melanoma” for “amelanotic melanoma”, read-out: ED50 (the source's name)
Outline: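 1 × 10^4 cells seeded in a 1:1 DMEM/Ham's F-12 medium with 1.2 g/L NaHCO3, 15 mM HEPES and 10% fetal bovine serum, at 37 °C in 5% CO2. After 24 h, the medium was replaced with fresh medium holding the test agent at various concentrations. Growth was followed for at least 3 more days by trypsinizing and Coulter counting. Net cell increase was expressed as % of control when controls had grown 8-fold.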

A2 (Mus musculus) = test: In vitro effective dose that causes 50% inhibition of growth of A2 cell line - amelanotic melanoma; settings: read-out: ED50 (the source's name)
PS = test: In vitro effective dose that causes 50% inhibition of growth of PS cell line - P388 lymphocytic leukemia; settings: Mus musculus, read-out: ED50 (the source's name)

Structure (SMILES) | T/C (B16 [1]) [%] | T/C (B16 [2]) [%] | T/C (B16 [3]) [%] | EC50 (KB) [µM] | EC50 (M2R) [µM] | EC50 (A2 (Mus musculus)) [µM] | EC50 (PS) [µM]
NC(CCCNc1cccc(O)c1)C(=O)O (stereo unspecified) | 87 | 82 | 104 | 300 | > 100 | > 100 | 300
NC(CCCNc1ccc(O)cc1)C(=O)O (stereo unspecified) | 98 | 106 | 122 | 120 | 13 | 22 | 9.5
NC(CNc1ccc(O)cc1)C(=O)O (stereo unspecified) | 103 | 101 | 111 | 140 | 24 | 54 | 32
